# Compound activity from PubChem.
# The list is not random: actives were taken first. Their share in the collection is about 2.9%.
# SIAE inh: human SIAE inhibition, primary screen; Q9HAT2; SIAE FP-Rh probe binding, fluorescence polarization; inhibition, % at 9.66 µM; 370,000 compounds, 0.69% hits; AID 1053197;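 active = inhibition above a cutoff: mean of compounds within the control limits plus 3 SD of those, cut at about 17% in these data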;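 note: 0% = plate median of compound wells and 100% = probe without SIAE protein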
# PAD4 FP inh: inhibitors of human PAD4; recombinant PAD4, RCA probe fluorescence polarization; 330,000 compounds, 0.41% hits; AID 485272; Q9UM07; inhibition, % at 6.36 µM;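 active = percent inhibition above a cutoff equal to the mean of all tested compounds plus 3 SD, cut at about 15% in these data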;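 note: 0% = PAD4 with RCA probe and DMSO and 100% = probe without PAD4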
# HTRA1 inh: blocks human HTRA1 serine peptidase; Q92743; recombinant HTRA1, FP-rhodamine activity-based probe, fluorescence polarization; inhibition, % at 5.96 µM; 340,000 compounds, 0.5% hits; AID 504803; in the data active = inhibition above about 36%;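 note: 0% = enzyme with DMSO and 100% = wells lacking enzyme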
# Target sequence (Q92743 whole entry, looked up): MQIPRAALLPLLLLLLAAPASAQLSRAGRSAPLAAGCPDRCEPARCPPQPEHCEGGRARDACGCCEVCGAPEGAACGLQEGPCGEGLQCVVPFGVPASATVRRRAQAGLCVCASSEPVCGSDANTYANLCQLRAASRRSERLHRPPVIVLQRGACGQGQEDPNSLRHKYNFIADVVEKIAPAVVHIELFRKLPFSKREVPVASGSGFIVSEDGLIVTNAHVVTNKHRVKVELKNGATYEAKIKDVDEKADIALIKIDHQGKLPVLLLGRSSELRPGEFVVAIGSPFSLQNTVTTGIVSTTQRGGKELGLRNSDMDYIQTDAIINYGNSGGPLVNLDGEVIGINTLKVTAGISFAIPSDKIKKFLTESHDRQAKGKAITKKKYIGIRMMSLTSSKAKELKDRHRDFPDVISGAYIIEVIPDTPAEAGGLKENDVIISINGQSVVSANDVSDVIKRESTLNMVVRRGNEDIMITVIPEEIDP
# mABHD4 FP: inhibits mouse alpha/beta hydrolase domain 4 | inhibition, % at 8.92 µM | 370,000 compounds, 0.54% hits | purified mABHD4, FP-Rh probe fluorescence polarization | AID 720543 | Q8VD66;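 active = inhibition exceeding the mean over every tested compound plus 3 SD, cut at about 30% in these data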;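 note: 0% = plate median of compound wells and 100% = S159A mutant with DMSO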
#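 Material: mouse ABHD4 enzyme, wild type; Benchmarks: S159A mutant high control, sample median low control; Buffer or medium: HEPES pH 7.0, NaCl, Pluronic buffer; Signal: fluorescence polarization; Read-out: percent inhibition of probe binding, normalized to plate controls; Timing: pre-incubation 45 min, probe exposure 60 min, at 25 °C; Dosing: 8.92 µM, single dose.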
# TCR CD3 inh: human TCR-CD3 binding inhibition; TAMRA-labeled TCR probe fluorescence, biochemical; inhibition, % at 9.4 µM; 360,000 compounds, 0.37% hits; in the data active = inhibition above about 19%;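 note: recombinant mutant TCR 2C K166C tagged with TAMRA read by polarization; 0% = receptor in buffer alone and 100% = receptor with positive control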
# PRMT1 FP inh: blocks human protein arginine methyltransferase 1; 370,000 compounds, 1.3% hits; inhibition, % at 2.79 µM; AID 652257; Q99873; recombinant PRMT1, activity-based probe fluorescence polarization;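 active = inhibition above about 21% made by adding two undisclosed values, limit read from the data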
# ABHD4 confirm: ABHD4 (mouse) inhibition, FP confirmation; purified mABHD4, FP-Rh probe fluorescence polarization; shares compounds with mABHD4 FP; inhibition, % at 8.92 µM; 1,800 compounds, 55% hits; AID 720658;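 active = mean inhibition across replicates above the hit cutoff set in the primary screen, cut at about 30% in these data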;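 note: 0% = wild-type ABHD4 with DMSO and 100% = catalytically dead S159A mutant with DMSO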
# Active calls of the source: *; / = no result shown; + = active, no number.
SMILES,SIAE inh,PAD4 FP inh,HTRA1 inh,mABHD4 FP,TCR CD3 inh,PRMT1 FP inh,ABHD4 confirm
CCCCCCCOC(=O)C[N+](C)(C)CCOC1CC2CCC1(C)C2(C)C (centres undefined),3,/,14,38*,4,0,50*
Cc1ccc(Nc2nc(-c3ccc(O)c(O)c3)cs2)nc1,13,/,/,42*,13,6,53*
Cc1ccc(N2C(=O)CC(Sc3nccc(C)n3)C2=O)cc1 (centres undefined),-5,-4,3,0,7,4,/
CCC(C)Sc1cc(-c2nc3ccc(C)cn3c2NCc2ccccc2)ccc1OC (centres undefined),10,5,14,43*,2,4,36*
C[C@@H]1C[C@H]2[C@@H](Cc3ccccc3)C(=O)N3[C@H](c4ccccc4)[C@H](C)C[C@H]3[C@@H](Cc3ccccc3)C(=O)N2[C@@H]1c1ccccc1,9,/,/,50*,/,-3,39*
CC(CSc1nc2ccccc2s1)Cn1c(N2CCCC2)nc2c1c(=O)[nH]c(=O)n2C (centres undefined),4,1,-12,39*,-1,0,42*
COc1ccccc1N1CCN(C(=O)CSc2nnnn2C2CC2)CC1,1,/,2,1,3,-2,/
C/C(=C\C(=O)c1ccc(Cl)cc1)Nc1ccc(N2CCOCC2)cc1,4,-9,2,16,3,-1,/
COc1ccc(OC)c(S(=O)(=O)N2CCCCC2C(=O)N2CCCN(C)CC2)c1 (centres undefined),10,/,/,-1,/,-1,/
CC(C)(C)c1ccc(C(=O)NCc2nnc(SCC(=O)NC3CCCC3)o2)cc1,-7,0,-5,4,3,0,/
CCC(=O)NC1=C(Cl)C(=O)C(NC(=O)CC)=C(Cl)C1=O,7,/,7,34*,-3,90*,40*
COC1=C[C@H](C(=O)NCc2ccccn2)[C@H](C)[C@@H](c2ccccc2)CC1=O,-7,/,/,3,/,-1,/
COc1ccccc1OS(=O)(=O)c1ccc(NC(C)=O)cc1,-1,0,-2,-1,-3,-2,/
Cc1ccc2c(c1)c(Sc1ccccc1)c(CC(=O)O)n2C,2,-1,1,30*,-2,2,35*
Cn1c(=O)c2c(nc(SCc3nn[nH]n3)n2Cc2ccccc2F)n(C)c1=O,6,/,8,+,5,0,7
CCCCCc1ccc(OCCCC[n+]2ccc(C)cc2)c(CCCCC)c1,7,-2,24,30*,7,-2,36*
O=c1[nH][nH]c2c([N+](=O)[O-])ccc(F)c12,0,/,/,36*,13,9,34*
CN1[C@@H](Cc2ccccc2)COc2cccc(N3CCSCC3)c2S1(=O)=O,3,/,/,0,/,16,/
CNc1ccc(/C=C(\CCC(=O)O)c2nc3ccccc3s2)cc1[N+](=O)[O-],-14,-6,8,47*,1,5,54*
COC(=O)C1=C(C)N(Cc2ccc(C(F)(F)F)cc2)C(=NCc2ccccc2)NC1c1ccc(C(F)(F)F)cc1 (centres undefined),3,/,/,31*,2,2,39*
CCOc1cc(/C=C2\N=C(SCC)SC2=O)cc([N+](=O)[O-])c1OC(C)=O,-2,1,22,42*,-3,7,83*
COC(=O)[C@]12C[C@H](CC(=O)NCc3cccs3)C(=O)N(Cc3ccc(Cl)cc3Cl)C1=C[C@H](C(C)(C)C)O[C@@H]2C,-4,/,/,-12,/,1,/
CCCC1CCC2(CCCN2CCOC(=O)Nc2ccccc2C)CC1 (centres undefined),-3,/,/,2,/,3,/
O=C1CC(Nc2ccc(N3CCOCC3)cc2)C(=O)N1CCc1ccccc1 (centres undefined),17,3,12,33*,-1,6,4
COC(CNC(=O)[C@H](Cc1c[nH]c2ccccc12)NC1(C(=O)NC2CCCCC2)CCCCC1)OC,-2,/,/,-4,/,8,/
SMILES,SIAE inh,PAD4 FP inh,HTRA1 inh,mABHD4 FP,TCR CD3 inh,PRMT1 FP inh,ABHD4 confirm
COc1cc2[nH]c3c(Cl)ncnc3c2cc1OC,-1,-2,-3,4,-6,1,/
COc1ccc2[nH]c(O)c(NC(C)=O)c2c1,1,5,-2,3,1,0,/
COc1ccccc1-c1cc(N)n(S(=O)(=O)c2cccc3nsnc23)n1,3,1,-3,-2,1,-2,/
CCOC(=O)NC1(NCC(C)C)Oc2ccccc2O1,8,1,17,33*,5,18,3
COc1cccc(C2CC(c3ccc(NS(C)(=O)=O)cc3)=NN2C(=O)c2ccccc2)c1OC (centres undefined),6,5,-10,44*,1,-1,55*
Oc1cccc(-c2nnc(-c3cccc(O)c3)nn2)c1,-1,/,-1,42*,3,1,60*
CO[C@H]1C=CO[C@@]2(C)Oc3c(C)c(O)c4c(O)c(c(C=NN5CCN(C)CC5)c(O)c4c3C2=O)NC(=O)C(C)=CC=C[C@H](C)[C@H](O)[C@@H](C)[C@@H](O)[C@@H](C)[C@H](OC(C)=O)[C@@H]1C,10,-5,34,33*,-6,8,10
COc1ccc(N2C(=O)CC(Nc3ccc(N4CCOCC4)cc3)C2=O)c(OC)c1 (centres undefined),30*,10,22,49*,10,14,14
COC(=O)C1CN(Cc2cn(Cc3ccc(OC)cc3)nn2)CCS(=O)(=O)N1Cc1ccc(OC)cc1 (centres undefined),1,/,/,3,/,-4,/
O=C(Nc1ccccc1)Nc1nc(-c2ccc(F)cc2)cs1,4,4,-1,1,-3,1,/
O=C(O)CC(C(=O)O)N1C(=O)/C(=C/C=C/c2ccco2)SC1=S (centres undefined),-8,-4,22,35*,3,54*,3
CCCCCOc1ccc(Br)cc1CSC(=N)N,0,/,-17,40*,3,-1,49*
COC(=O)[C@]12C[C@H](CC(=O)N3CCCCC3)C(=O)N(Cc3ccccc3)C1=C[C@H](C(C)(C)C)O[C@@H]2C,1,/,/,6,-2,1,/
COc1ccccc1C(=O)n1ccc2ccc(-c3ccc4ccn(Cc5ccccc5)c4c3)cc21,-2,/,/,-3,/,2,/
COc1ccc2c(c1)CCCN2C(=O)C1CCCN(S(=O)(=O)c2ccc(Cl)s2)C1 (centres undefined),5,/,/,-2,/,-4,/
O=C(O)c1cc(N/N=C/C=C/c2ccccc2[N+](=O)[O-])ccc1Cl,4,-4,10,30*,1,2,36*
CC(C)(C)c1ccc(-c2cc(NC(=O)Cc3c[nH]c4ccccc34)ccc2Nc2cccnc2)cc1,11,/,/,41*,-4,5,55*
CC(=O)CC[C@H]1CC[C@]2(CCCN(C(=O)C3CCCCC3)C2)O1,2,/,/,-1,/,2,/
CCOC(=O)/C(=N\Nc1ccccc1)P(=O)(c1ccccc1)c1ccccc1,5,-2,5,30*,-3,1,23
COc1ccc(-c2nc(C(=O)O)cs2)cc1OC,2,3,4,-1,6,1,/
O=c1c2cc3c(=O)n(-c4ccccc4O)c(=O)c3cc2c(=O)n1-c1ccccc1O,7,-14,20,30*,6,5,2
